Test results reported in ChEMBL document CHEMBL5038571, “Design and Synthesis of EZH2-Based PROTACs to Degrade the PRC2 Complex for Targeting the Noncatalytic Activity of EZH2” (J Med Chem, 2021).
Active and inactive are the calls of the source. The calls are words filed in the database; no cut-off is given here.

How the values were obtained:
[1] = target: T1, Protein cereblon/Histone-lysine N-methyltransferase EZH2 (Homo sapiens) (UniProt Q15910+Q96SW2); test: PROTAC activity at CRBN E3 ligase/EZH2 in PRC2 complex in human DU-145 cells assessed as induction of EED degradation by measuring reduction in EED protein level at 1 uM incubated for 48 hrs by Western blot analysis; format: cell-based
Procedure, shortened: (§1)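 Cancer cell lines exposed to 1 μM compound for 48 h. Lysates immunoblotted (SDS-PAGE, nitrocellulose, 5% milk block, primary antibody overnight at 4 °C) for EZH2, SUZ12, EED, RbAp48 and H3K27me3. Bands quantified by densitometry and normalized to GAPDH.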

[2] = target: T1, Protein cereblon/Histone-lysine N-methyltransferase EZH2 (Homo sapiens); test: PROTAC activity at CRBN E3 ligase/EZH2 in PRC2 complex in human A2780 cells assessed as induction of RbAp48 degradation by measuring reduction in RbAp48 protein level at 1 uM incubated for 48 hrs by Western blot analysis; format: cell-based; procedure, shortened: as §1
[3] = target: T1, Protein cereblon/Histone-lysine N-methyltransferase EZH2 (Homo sapiens); test: PROTAC activity at CRBN E3 ligase/EZH2 in PRC2 complex in human WSUDLCL2 cells assessed as downregulation of SUZ12 expression at 1 uM pretreated with GSK126 for 4 hrs followed by compound addition and measured after 48 hrs by Western blot analysis; format: cell-based
Procedure, shortened: (§2)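 WSU-DLCL-2 cells pretreated 4 h with the named inhibitor, then compound added and incubated a further 48 h. EZH2, SUZ12, EED and RbAp48 measured by western blot (nitrocellulose transfer, skim-milk block, primary antibody overnight at 4 °C, chemiluminescent detection).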

WSUDLCL2 [4] = test: Antiproliferative activity against human WSUDLCL2 cells harboring EZH2-Y641F mutant assessed as inhibition of cell growth at 10 uM incubated for 9 days by optical microscopic analysis; format: functional, cell-based; conditions: time 9.0 day
Procedure, shortened: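 WSU-DLCL-2 cells seeded at 5 × 10³ per well, incubated 24 h, then exposed to 10 μM compound for 9 days with medium refreshed. Cells photographed and counted on days 1, 3, 5, 7 and 9. Mean SD of three independent experiments, t-test versus DMSO.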

A549 [5] = test: Upregulation of […] mRNA expression in human […] cells at 5 uM incubated for 48 hrs by qRT-PCR analysis; format: functional, cell-based
Procedure, shortened: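 A549 cells treated 48 h. Trizol RNA extraction, reverse transcription, SYBR qPCR (95 °C 30 s; 40 cycles of 95 °C 6 s, 60 °C 20 s). mRNA normalized to DMSO-treated cells; mean ± SD of three independent experiments.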

WSUDLCL2 [6] = test: Inhibition of PRC2 in human WSUDLCL2 cells assessed as suppression H3K27 dimethylation at 10 uM incubated for 48 hrs by Western blot analysis; format: cell-based
Procedure, shortened: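 Lysates run on SDS-PAGE and transferred to nitrocellulose. Membranes blocked with 5% skim milk for 2 h, primary antibody applied overnight at 4 °C, then secondary antibody and chemiluminescent detection of histone H3 methylation marks.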

[7] = target: T1, Protein cereblon/Histone-lysine N-methyltransferase EZH2 (Homo sapiens); test: PROTAC activity at CRBN E3 ligase/EZH2 in PRC2 complex in human WSUDLCL2 cells assessed as downregulation of EZH2 expression at 1 uM pretreated with lenalidomide for 4 hrs followed by compound addition and measured after 48 hrs by Western blot analysis; format: cell-based; procedure, shortened: as §2
A549 [8] = test: Downregulation of CHEK1 mRNA expression in human A549 cells at 10 uM incubated for 48 hrs by qRT-PCR analysis; format: functional, cell-based
Procedure, shortened: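 Cells treated 48 h. Total RNA extracted with Trizol, reverse-transcribed, and SYBR RT-qPCR run: 95 °C 30 s, then 40 cycles of 95 °C 6 s and 60 °C 20 s. mRNA normalized to the DMSO-treated group. Mean SD of three independent experiments, t-test versus DMSO.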

WSUDLCL2 [9] = test: Upregulation of CDKN2A mRNA expression in human WSUDLCL2 cells at 1 uM incubated for 48 hrs by qRT-PCR analysis; format: functional, cell-based
Procedure, shortened: (§3)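 WSU-DLCL-2 or Pfeiffer cells treated 48 h. Trizol RNA extraction, reverse transcription, SYBR qPCR (95 °C 30 s; 40 cycles of 95 °C 6 s, 60 °C 20 s). mRNA normalized to DMSO-treated cells; mean ± SD of three independent experiments, t-test.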

[10] = target: T1, Protein cereblon/Histone-lysine N-methyltransferase EZH2 (Homo sapiens); test: PROTAC activity at CRBN E3 ligase/EZH2 in PRC2 complex in human WSUDLCL2 cells assessed as downregulation of EZH2 expression at 1 uM pretreated with GSK126 for 4 hrs followed by compound addition and measured after 48 hrs by Western blot analysis; format: cell-based; procedure, shortened: as §2
Pfeiffer = test: Upregulation of ADRB2 mRNA expression in human Pfeiffer cells at 1 uM incubated for 48 hrs by qRT-PCR analysis; format: functional, cell-based; procedure, shortened: as §3
[11] = target: T1, Protein cereblon/Histone-lysine N-methyltransferase EZH2 (Homo sapiens); test: PROTAC activity at CRBN E3 ligase/EZH2 in PRC2 complex in human WSUDLCL2 cells assessed as induction of EZH2 degradation incubated for 48 hrs by Western blot analysis; format: cell-based; conditions: dose 1-10 µM
Procedure, shortened: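 WSU-DLCL-2 cells treated 48 h (1 μM for the single-concentration screen), lysed; SDS-PAGE, nitrocellulose transfer, 5% milk block, primary antibody 4 °C overnight, chemiluminescence. Bands quantified by densitometry, normalized to GAPDH, expressed relative to DMSO-treated cells; mean ± SD of three independent experiments, t-test.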

[12] = target: Histone-lysine N-methyltransferase EZH2 (Homo sapiens, UniProt Q15910); format: cell-based, Sf9
NCI-H1299 = test: Antiproliferative activity against EZH2-knockdown human NCI-H1299 cells assessed as inhibition of cell growth at 10 uM treated for 9 days by optical microscopic analysis; format: functional, cell-based; conditions: time 9.0 day
Procedure, shortened: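 Cells seeded at 5 × 10³ per well, grown 24 h, then exposed to compound at 10 μM for 9 days with medium refreshed. Cells were photographed and counted on days 1, 3, 5, 7 and 9. For lines 1-2, EZH2-targeting or control shRNA was induced in the cells. Mean SD of three independent experiments; t-test against control.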

[13] = target: T1, Protein cereblon/Histone-lysine N-methyltransferase EZH2 (Homo sapiens); test: PROTAC activity at CRBN E3 ligase/EZH2 in PRC2 complex in human WSUDLCL2 cells assessed as effect on EZH2 mRNA expression at 1 uM incubated for 48 hrs by RT-qPCR analysis; format: cell-based
Procedure, shortened: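 WSU-DLCL-2 cells treated 48 h with 1 μM compound. Total RNA extracted with Trizol and reverse-transcribed. SYBR qPCR run as 95 °C 30 s, then 40 cycles of 95 °C 6 s and 60 °C 20 s. PRC2 subunit mRNA normalized to the DMSO-treated group; mean SD, t-test.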

WSUDLCL2 [14] = test: Antiproliferative activity against human WSUDLCL2 cells harboring EZH2-Y641F mutant assessed as inhibition of cell growth incubated for 3 to 7 days by optical microscopic analysis (Rvb= 4.92 uM); format: functional, cell-based
[15] = target: T1, Protein cereblon/Histone-lysine N-methyltransferase EZH2 (Homo sapiens); test: PROTAC activity at CRBN E3 ligase/EZH2 in PRC2 complex in human WSUDLCL2 cells assessed as induction of SUZ12 degradation at 10 uM incubated for 48 hrs by Western blot analysis; format: cell-based
[16] = target: T1, Protein cereblon/Histone-lysine N-methyltransferase EZH2 (Homo sapiens); test: PROTAC activity at CRBN E3 ligase/EZH2 in PRC2 complex in human WSUDLCL2 cells assessed as induction of RbAp48 degradation at 1 uM measured up to 2 hrs by Western blot analysis; format: cell-based; conditions: time hrs <=2

T1 sequence (Q15910 whole entry, looked up): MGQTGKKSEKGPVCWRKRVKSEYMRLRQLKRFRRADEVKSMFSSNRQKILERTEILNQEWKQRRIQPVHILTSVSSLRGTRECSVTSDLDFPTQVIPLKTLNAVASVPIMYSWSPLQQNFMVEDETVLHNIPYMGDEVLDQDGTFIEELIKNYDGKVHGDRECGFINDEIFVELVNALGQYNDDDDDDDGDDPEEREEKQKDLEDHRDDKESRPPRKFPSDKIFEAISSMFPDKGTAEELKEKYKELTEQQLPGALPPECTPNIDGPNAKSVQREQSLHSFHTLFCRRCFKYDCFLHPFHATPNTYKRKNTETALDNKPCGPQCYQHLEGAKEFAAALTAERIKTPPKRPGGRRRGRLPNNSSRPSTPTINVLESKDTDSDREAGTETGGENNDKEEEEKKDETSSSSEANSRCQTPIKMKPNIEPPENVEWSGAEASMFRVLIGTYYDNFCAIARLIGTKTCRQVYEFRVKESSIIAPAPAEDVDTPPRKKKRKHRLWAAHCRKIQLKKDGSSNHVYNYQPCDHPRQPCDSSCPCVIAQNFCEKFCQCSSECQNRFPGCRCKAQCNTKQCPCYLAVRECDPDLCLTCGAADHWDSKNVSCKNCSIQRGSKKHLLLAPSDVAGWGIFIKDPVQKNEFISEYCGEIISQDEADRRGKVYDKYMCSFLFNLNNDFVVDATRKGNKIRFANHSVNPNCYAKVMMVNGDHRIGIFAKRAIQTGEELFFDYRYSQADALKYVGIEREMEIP
T1 sequence (Q96SW2 whole entry, looked up): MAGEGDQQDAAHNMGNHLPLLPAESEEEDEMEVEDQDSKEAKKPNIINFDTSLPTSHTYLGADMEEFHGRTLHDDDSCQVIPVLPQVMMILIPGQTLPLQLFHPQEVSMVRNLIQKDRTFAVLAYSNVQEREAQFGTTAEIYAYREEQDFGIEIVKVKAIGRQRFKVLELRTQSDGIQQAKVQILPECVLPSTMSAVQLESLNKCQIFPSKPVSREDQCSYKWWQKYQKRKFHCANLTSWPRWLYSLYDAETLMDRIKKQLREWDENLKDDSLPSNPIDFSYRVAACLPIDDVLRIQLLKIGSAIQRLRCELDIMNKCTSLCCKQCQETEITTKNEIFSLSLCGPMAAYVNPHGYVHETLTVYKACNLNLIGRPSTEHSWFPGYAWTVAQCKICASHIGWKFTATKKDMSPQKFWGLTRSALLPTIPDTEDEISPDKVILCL
Sequence of Histone-lysine N-methyltransferase EZH2 (Q15910 whole entry): as the sequence (Q15910 whole entry, looked up) above

Activity [1]: Active | Activity [2]: Active | Activity [3]: inactive | Activity [7]: inactive | Activity [10]: inactive | Activity [11]: Dose-Dependent Effect | IC50 [12]: 2.7 nM | Activity [13]: inactive | Activity [15]: inactive | Activity [16]: inactive
Compound: CCN(c1cc(-c2ccc(CN3CCN(CCCCCCCOc4cccc5c4C(=O)N(C4CCC(=O)NC4=O)C5=O)CC3)cc2)cc(C(=O)NCc2c(C)cc(C)[nH]c2=O)c1C)C1CCOCC1 (stereo not drawn)
Activity (WSUDLCL2 [4]): Active | Activity (A549 [5]): Active | inhibition (WSUDLCL2 [6]): Active | Activity (A549 [8]): Active | Activity (WSUDLCL2 [9]): inactive | Activity (Pfeiffer): Active | Activity (NCI-H1299): Active | IC50 (WSUDLCL2 [14]): 3690 nM
